Key:
[1] = tested on: patients with metastatic castration-resistant prostate cancer; experiment: Phase I dose escalation; format: in vivo, human
Method in brief: (§1)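 Open-label, single-centre 3+3 escalation in mCRPC. Capivasertib was given b.i.d. 4/7, starting at 320 mg with predefined escalation and de-escalation. A 7-day cycle 0 (single dose on D1) preceded 28-day cycles of capivasertib plus enzalutamide 160 mg daily. MTD/RP2D was the highest level with ≥6 patients and <1/3 with DLT. AEs were graded by CTCAE v4.0 from first dose to 30 days post-discontinuation. All treated patients were included.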

[2] = tested on: patients with metastatic castration-resistant prostate cancer; experiment: Treatment-related adverse events; format: in vivo, human; details: Total N=15, with enzalutamide
Method in brief: as §1

[3] = Plasma pharmacokinetics of capivasertib; format: in vivo, human
Method in brief: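 Venous blood was sampled serially up to 48 h post-dose on C0D1 (capivasertib alone) and on C2D1, C2D4 and C2D11 (with enzalutamide). Cmax, Tmax and AUC8h were derived. Geometric means of dose-normalised Cmax and AUC8h were compared between cycle 2 and cycle 0.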

pSer9 GSK3β = experiment: Pharmacodynamics: phosphorylated Ser9 GSK3β in platelet-rich plasma; format: in vivo, human; details: 400 mg alone (cycle 0)
Method in brief: (§2)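 mCRPC patients took a single capivasertib dose on cycle 0 day 1, followed by PK and PD sampling. Combination with enzalutamide 160 mg daily began at C1D1, with capivasertib b.i.d. on a 4/7 schedule. Platelet-rich plasma and hair follicles were assayed for pSer9 and total GSK3β and for pThr246 and total PRAS40. Statistics used one-way ANOVA with […] and Dunnett's tests, with P<0.05 as significant.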

pThr246 PRAS40 = experiment: Pharmacodynamics: phosphorylated Thr246 PRAS40 in hair follicles; format: in vivo, human
Method in brief: as §2

pERK = experiment: IHC for pERK expression in tumour biopsies; format: in vivo, human; details: with enzalutamide, including two of the responders
patients = details: 4 days on and 3 days off every week (4/7); cited from earlier work
[4] = tested on: metastatic prostate cancer patients; details: overall population; marked benefit for PTEN loss; cited from earlier work

## NC1(C(=O)N[C@@H](CCO)c2ccc(Cl)cc2)CCN(c2nc[nH]c3nccc2-3)CC1 [capivasertib]
[1]; 400 mg b.i.d., with enzalutamide
  patients experiencing a DLT (maculopapular rash): 1/6
[1]; 4/7 schedule, with enzalutamide 160 mg daily
  RP2D (recommended phase II dose): 400 mg b.i.d.
[1]; all dose levels
  fatal SAEs: no fatal SAEs
[1]; beyond cycle 1, six of fourteen patients
  patients with dosing interruption or reduction: 42.9%
[1]; during the DLT period, five of nine patients
  dosing interruptions or reductions due to AEs: 55.6%
[1]; of 259 AEs, safety population
  AEs judged to be treatment-related: 42.5%
[1]; safety population, all dose levels
  AEs reported: 259
[2]
  Hyper-glycaemia, Grade 3/4: 26.7%
[3]; compared with capivasertib monotherapy
  patients in whom enzalutamide decreased both Cmax and AUC: 11 out of 13
[3]; cycle 2 (with enzalutamide) compared with cycle 0 (monotherapy)
  approximate mean decrease of Cmax and AUC: ~40%
pSer9 GSK3β; 2 h after dose
  mean decrease in pGSK3β compared with baseline: 56%
pSer9 GSK3β; 4 h after dose
  mean decrease in pGSK3β compared with baseline: 44%
pSer9 GSK3β; 8 h after dose
  mean decrease in pGSK3β compared with baseline: 22%
pThr246 PRAS40; 320 mg with enzalutamide
  mean percentage reduction in PRAS40: −34%
pThr246 PRAS40; 320 mg without enzalutamide
  mean percentage reduction in PRAS40: 38%
pThr246 PRAS40; 400 mg with enzalutamide
  mean percentage reduction in PRAS40: 22%
pThr246 PRAS40; 400 mg without enzalutamide
  mean percentage reduction in PRAS40: 23%
pThr246 PRAS40; 480 mg with enzalutamide
  mean percentage reduction in PRAS40: 40%
pThr246 PRAS40; 480 mg without enzalutamide
  mean percentage reduction in PRAS40: 26%
pERK
  pERK expression by IHC, post-treatment vs baseline: increased after treatment in three patients
patients
  single-agent recommended phase II dose (RP2D): 480 mg b.i.d.

## CC(C)NC[C@@H](C(=O)N1CCN(c2ncnc3c2[C@H](C)C[C@H]3O)CC1)c1ccc(Cl)cc1 [ipatasertib]
[4]
  rPFS, abiraterone with vs without ipatasertib: improved rPFS
